High-throughput results: PubChem BioAssay, several laboratories
Rce1 inh: yeast Rce1p protease inhibitors, primary screen, biochemical, fluorescence, cell-free homogeneous; yeast membranes, quenched prenylated peptide cleavage fluorescence; calls only; actives 0.27% (n = 290,000); AID 2563, 2010;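 active = fall in fluorescence gain of 50% or more versus controls, with final raw signal at or below 3038400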;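 also: plate controls were neutral control wells for no effect and wells lacking membranes for full effect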
Target sequence (Q03530 whole entry, looked up): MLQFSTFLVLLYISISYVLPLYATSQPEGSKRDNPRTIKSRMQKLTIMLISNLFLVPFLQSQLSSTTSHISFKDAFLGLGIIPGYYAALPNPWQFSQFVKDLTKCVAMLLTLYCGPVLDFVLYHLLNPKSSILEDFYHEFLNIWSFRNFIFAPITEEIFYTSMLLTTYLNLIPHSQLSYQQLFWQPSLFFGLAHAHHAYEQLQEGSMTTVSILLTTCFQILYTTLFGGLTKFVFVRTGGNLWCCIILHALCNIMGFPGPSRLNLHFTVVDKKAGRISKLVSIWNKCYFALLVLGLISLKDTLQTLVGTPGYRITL
UCH37 inh: inhibitors of human UCH37 deubiquitinase, primary screen, biochemical, Ub-AMC cleavage, fluorescence; inhibition, % (no concentration beside the values); purified proteasome/UCH37; Ubiquitin carboxyl-terminal hydrolase isozyme L5 (Homo sapiens), Q9Y5K5; actives 0.33% (n = 330,000);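 active = mean inhibition over replicate wells above about 20%, limit read from the data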;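 also: 0% = compound-free wells with enzyme and 100% = wells lacking proteasome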
Target sequence (Q9Y5K5 whole entry, looked up): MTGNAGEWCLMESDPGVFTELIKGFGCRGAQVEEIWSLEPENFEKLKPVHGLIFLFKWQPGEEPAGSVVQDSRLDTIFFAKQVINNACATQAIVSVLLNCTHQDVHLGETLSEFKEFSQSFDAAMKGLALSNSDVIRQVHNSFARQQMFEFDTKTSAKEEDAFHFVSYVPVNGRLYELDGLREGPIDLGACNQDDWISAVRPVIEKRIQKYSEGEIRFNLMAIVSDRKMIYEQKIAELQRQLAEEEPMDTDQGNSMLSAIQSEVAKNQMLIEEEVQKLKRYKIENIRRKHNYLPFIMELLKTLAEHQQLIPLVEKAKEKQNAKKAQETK
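Assay system: Proteasome-bound UCH37. Buffer or medium: pH 7.4 Tris-HCl (50 mM) with ovalbumin, ATP-MgCl2, DTT. Incubation: 30 min preincubation with enzyme, 25 min cleavage at room temperature. Measured by: fluorescence, ex 355 nm, em 460 nm. Read-out basis: percent inhibition. Control set: wells without proteasome as full block, compound-free enzyme plus substrate as uninhibited.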
MIN6 prolif-1: inducers of MIN6 beta-cell proliferation, primary screen, ATP luminescence, uHTS; MIN6 cells proliferation, ATPlite luminescence, 48 h; cells starved in 0.2% serum; 100% = growth in 10% serum; proliferation, % at 10 µM; actives 0.29% (n = 330,000);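 active = compounds whose signal lies at least 3.5 SD above the mean of all wells on their plate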;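 also: 0% = DMSO-treated cells in low-serum medium and 100% = 10% serum control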
PG9 Ab binder: binders of HIV-1 gp120 antibody PG9, primary screen, biochemical, TR-FRET | TR-FRET gp120-PG9 antibody binding | inhibition, % at 6.7 µM | actives 0.43% (n = 360,000); in the data active = inhibition above about 8.5%
Rev-erbA mod: modulators of Rev-erb alpha DNA binding, primary screen, biochemical, FITC-DNA, fluorescence polarization, uHTS. Rev-erbα–FITC-DNA binding, 90 min. Nuclear receptor subfamily 1 group D member 1 (Homo sapiens), P20393. actives 0.79% (n = 370,000). activity, % at 10 µM. AID 1259318, 2017;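 active = activity above about 14%, limit read from the data; passing the limit was not always enough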;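 also: 0% = DMSO wells with 35 nM protein and 100% = DMSO wells with 750 nM protein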
Yeast superoxide: reduction of superoxide in aged yeast, primary screen, HTS; S. cerevisiae aged cells, superoxide DHE fluorescence; stronger effect = lower value; actives 0.18% (n = 330,000); superoxide response (% of plate mean), % at 10 µM; AID 2690, 2010;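 active = superoxide response under a set limit, about three screen SD below normal, cut at about 65% in these data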;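 also: yeast aged for seven days with compound at 30 °C before DHE staining; 100% = average MFI of all compound-treated wells on the plate with controls excluded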
MIN6 prolif-2: inducers of beta-cell proliferation in MIN6, confirmation, MIN6 cells, mouse; shares compounds with MIN6 prolif-1; ATPlite luminescence, 48 h; cells kept in 0.2% serum; scaled between 0.2% and 10% serum; proliferation increase, % at 50 µM; 920 tested, under 10 active; AID 463095, 2010;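 active = proliferation increase above 40% at any of the four tested concentrations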
An asterisk follows results filed as active; i = inactive; nt = no result given. Sampled rows, rich in hits. Any-hit rate of the full collection: about 1.9%.

SMILES | Rce1 inh | UCH37 inh | MIN6 prolif-1 | PG9 Ab binder | Rev-erbA mod | Yeast superoxide | MIN6 prolif-2
N#Cc1cc2c(nc1SCC(=O)Nc1sc3c(c1C#N)CCC3)CCCCCC2 | i | -0.3 | -4.7 | 0.7 | 10.9 | 118.1 | nt
CSc1ncc(Cl)c(C(=O)Nc2ccc(NC(C)=O)cc2)n1 | i | 6.0 | 0.3 | -1.6 | -7.3 | 94.4 | nt
Cc1ccc(S(=O)(=O)N(CC(=O)NN=Cc2ccco2)c2cc(Cl)cc(Cl)c2)cc1 | nt | 1.2 | nt | nt | nt | nt | nt
CCc1c(C)c(C#N)c2nc3ccccc3n2c1N(C)C | nt | -12.4 | 6.0* | -0.3 | 2.4 | 90.0 | -2.5
CC(=O)Nc1cccc2c1C(=O)N(c1ccccc1C)C2=O | i | 5.4 | -4.2 | -0.3 | 4.0 | 96.2 | nt
O=C(NN=Cc1cccc(O)c1)c1cc(C2CC2)nc2ccccc12 | nt | 4.9 | nt | nt | nt | nt | nt
CN(C)S(=O)(=O)c1cccc(NC(=S)NN=CC(c2ccccc2)c2ccccc2)c1 | nt | 2.0 | nt | nt | nt | nt | nt
CCOc1cc(-c2nc(-c3cc(OC)c(OC)c(OC)c3)no2)cc(OCC)c1OCC | i | 1.5 | 6.5* | nt | nt | 104.2 | 2.9
CCOC(=O)C1C(=O)CC(C)(O)C(C(=O)OCC)C1c1ccc(N(CC)CC)cc1 (centres undefined) | i | -2.0 | 5.1* | 0.4 | -4.5 | 103.8 | -1.0
COC(=O)N1C(=O)[C@@](CC(C)C)(c2ccccc2)N1C(=O)OC | i | nt | 17.2* | nt | nt | 112.0 | -6.3
O=C(/C=C1\NC2(CCCC2)Cc2ccccc21)C(=O)NN=Cc1ccc(O)c(O)c1 | nt | 4.1 | nt | nt | nt | nt | nt
COc1ccccc1NC(=S)NN=Cc1cccc(C)c1 | nt | 0.2 | nt | nt | nt | nt | nt
CC(C)(C)N1C(=O)[C@H]2[C@@H](c3ccc(Br)cc3)N3C(=O)N(c4cccc(Br)c4)C(=O)[C@@]3(Cc3ccccc3)[C@H]2C1=O | i | 1.4 | -6.6 | nt | nt | 98.2 | nt
CCOC(=O)c1cc[nH]c1CC(=O)NC | i | nt | 8.5* | -0.7 | -1.7 | 101.8 | -1.9
CC(=NNC(=O)CNC(=O)C(c1ccccc1)c1ccccc1)c1ccco1 | nt | 1.5 | nt | nt | nt | nt | nt
CCN1C(=O)N(CC)C2C1N(C(C)=O)C(=O)N2C(C)=O (centres undefined) | i | -1.7 | 8.2* | 1.3 | 5.5 | 101.1 | -1.1
CCc1cc(C(=O)NNC(=O)CCN2CCN(c3ccccc3)CC2)sc1C | i | -0.6 | 12.9* | -1.1 | 2.4 | 105.3 | -3.4
Cc1ccc(CN2CCN(N=C/C(Br)=C/c3ccccc3)CC2)cc1 | nt | 0.6 | nt | nt | nt | nt | nt
O=C1C(Nc2ccccc2)=C/C(=N/S(=O)(=O)c2cccs2)c2ccccc21 | i | nt | nt | nt | nt | 105.4 | nt
CN(C)c1cccc(C(=O)NN=Cc2ccccc2F)c1 | nt | 4.5 | nt | nt | nt | nt | nt
CC1C2CC(CC2=NNC(=O)c2cccs2)C1(C)C (centres undefined) | nt | 0.6 | nt | nt | nt | nt | nt
COCCNC(=O)c1nn2c(C(F)(F)F)cc(-c3ccccc3)nc2c1Br | nt | nt | nt | 1.3 | -4.0 | nt | nt
CN(CC(=O)Nc1cccc(F)c1)C(=O)c1ccc(-c2cccc(C(F)(F)F)c2)o1 | i | 2.9 | -7.1 | -1.9 | -1.2 | 110.3 | nt
Cc1ccccc1CNC(=O)c1ccccc1N | i | -148.7 | 8.4* | -0.4 | -1.7 | 87.7 | -2.4
CCc1ccc2c(c1)NC(=O)C2(C)Cc1ccccc1C#N (centres undefined) | nt | nt | nt | 0.7 | 2.2 | nt | nt
SMILES | Rce1 inh | UCH37 inh | MIN6 prolif-1 | PG9 Ab binder | Rev-erbA mod | Yeast superoxide | MIN6 prolif-2
O=C(NN=Cc1ccccc1OCC(=O)N1CCCC1)C(=O)Nc1ccccc1F | nt | 4.3 | nt | nt | nt | nt | nt
CC(C)CCNC(=O)CN1N=C(c2ccc(Cl)cc2)CCC1=O | i | 0.8 | 7.3* | 1.4 | 0.6 | 90.8 | -2.0
CCN(CC)c1cnn(C/C(=N\OC)c2ccc(Cl)cc2)c(=O)c1Br | i | nt | 7.5* | -0.4 | -3.2 | 104.0 | -6.4
CC(=NNC(=O)c1ccc(CN(C)S(=O)(=O)c2ccc(C)cc2)cc1)c1ccc(OC(F)F)cc1 | nt | 5.7 | nt | nt | nt | nt | nt
COc1ccc(NS(=O)(=O)c2cccc(C(=O)NNC(=O)CNC(=O)c3cccc(C)c3)c2)cc1 | i | 2.7 | 9.7* | 1.7 | -6.9 | 95.8 | 1.6
CC(C)CNC(=S)NNC(=O)c1ccc2c(c1)OCO2 | i | 0.2 | -1.8 | -0.9 | -8.7 | 124.5 | nt
CCOC(=O)Cn1c(C)c(Br)c(COC)c(C#N)c1=O | nt | 0.1 | -3.8 | 1.0 | 3.8 | 107.5 | nt
COc1ccc(-c2nnc(-c3ccc(Br)o3)o2)cc1OC | i | -4.0 | 7.2* | -1.6 | 3.2 | 116.2 | 1.9
CN(C)c1ccc(C(=S)N2CCOCC2)cc1 | nt | 7.6 | 9.0* | -3.0 | 1.2 | 118.3 | -0.2
O=C(NNC(=O)C1CC(c2cccnc2)=NO1)Nc1cccc(F)c1 (centres undefined) | i | 1.1 | 5.6* | -1.8 | -0.2 | 101.6 | 1.4
O=C(NCC1CCCO1)c1ccccc1OCc1ccc(Cl)cc1 (centres undefined) | i | nt | 15.3* | 2.0 | 2.5 | 95.6 | -4.4
Cc1ccc(NC(=O)CSc2nc3ccccc3nc2N2CCOCC2)cc1 | i | -1.7 | -1.0 | 1.3 | 2.7 | 113.1 | nt
COc1cc(C=NNC(=O)CNC(=O)C2COc3ccccc3O2)ccc1O (centres undefined) | nt | -4.6 | nt | nt | nt | nt | nt
O=C(c1ccsc1)N1CCCC(Nc2cccc(F)c2)C1 (centres undefined) | i | 2.0 | 11.6* | 1.4 | 8.1 | 81.6 | -1.5
CSc1sc(C(=O)N2CCCCC2)c(-c2cccs2)c1C#N | i | 3.4 | 6.9* | -1.4 | -1.5 | 104.4 | -4.1
CCOc1ccc(-c2nc(-c3cccnc3)no2)cc1OCC | i | 1.8 | 9.7* | 1.6 | 4.9 | 98.0 | -0.7
COc1ccc(NC(=O)CON=C(C)c2cccs2)cc1 | nt | 4.3 | nt | nt | nt | nt | nt
O=C(CN(c1ccccc1)S(=O)(=O)c1ccccc1[N+](=O)[O-])Nc1cccnc1 | i | nt | 5.5* | -1.1 | -3.5 | 91.0 | -0.3
COc1c(C=NNc2ccc([N+](=O)[O-])cc2[N+](=O)[O-])c(C)nn1-c1ccccc1 | nt | 8.4 | nt | nt | nt | nt | nt
